Only some compounds are listed: those with a hit (about 2.5% of all), similar ones and a draw of the others.
SMARCA2 act – SMARCA2 function activation, primary screen; MG213 cells, MMTV-luciferase reporter, dexamethasone, overnight; activation, % at 9.1 µM; actives 1% (n = 370,000); AID 652017; in the data active means activation above about 7.8%;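 further: 0% = vehicle wells and 100% = reference activator wells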
Vif imaging – HIV Vif inhibition; HEK293T cells, Vif self-association by quenched fluorescence, imaging, 24 h; inhibition, % at 7.49 µM; actives 0.35% (n = 340,000); AID 602346; in the data active means inhibition above about 50%, passing the limit was not always enough; inconclusive means no clear call, values can overlap the other calls; inactive means below about 31%
TAG inh – triacylglycerol accumulation inhibition; AID 651582; inhibition, % at 12.5 µM; H9c2 cells, Nile Red lipid (TAG) fluorescence; cells loaded with 200 µM oleic acid; actives 0.66% (n = 230,000);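 active means pattern-corrected inhibition of lipid staining of at least 50% with the nuclear-stain viability signal not falling by more than 50%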;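 further: 0% = DMSO wells and 100% = triacsin C control wells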
SR-BI DiI inh – inhibitors of mouse SR-BI mediated HDL lipid uptake. ldlA[mSR-BI] CHO cells, DiI-HDL uptake fluorescence, 3 h. inhibition, % at 12.5 µM. AID 488896. Q61009. actives 0.96% (n = 320,000);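 active means mean replicate inhibition of at least 70% and a set share of replicates each scoring 70 or more; inconclusive means meets just one of the two criteria; inactive means fails both criteria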;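 further: 0% = median of neutral control wells and 100% = median of positive control wells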
Target sequence (Q61009 whole entry, looked up): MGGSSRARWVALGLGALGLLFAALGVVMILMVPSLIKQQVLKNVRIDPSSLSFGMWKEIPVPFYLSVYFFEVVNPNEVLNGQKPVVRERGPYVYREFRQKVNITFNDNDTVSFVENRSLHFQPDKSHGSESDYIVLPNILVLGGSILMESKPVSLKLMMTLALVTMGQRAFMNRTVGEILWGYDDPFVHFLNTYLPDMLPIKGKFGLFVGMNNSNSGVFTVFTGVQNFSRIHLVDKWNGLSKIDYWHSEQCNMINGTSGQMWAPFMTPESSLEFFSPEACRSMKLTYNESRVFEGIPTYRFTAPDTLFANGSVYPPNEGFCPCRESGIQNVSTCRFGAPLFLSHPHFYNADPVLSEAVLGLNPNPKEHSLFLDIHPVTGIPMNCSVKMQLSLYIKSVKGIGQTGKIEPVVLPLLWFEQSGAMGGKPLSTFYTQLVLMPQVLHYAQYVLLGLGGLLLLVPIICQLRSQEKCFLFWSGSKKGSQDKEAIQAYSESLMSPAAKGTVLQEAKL
SR-BI uptake up – enhances SR-BI lipid uptake from DiI-HDL. CHO ldlA[mSR-BI] cells, DiI-HDL uptake fluorescence, 3 h; 100 = double the neutral-control signal. activation, % at 12.5 µM. actives 0.096% (n = 320,000). AID 504775;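 active means mean replicate activation of at least 60% and every replicate at or above 60%; inconclusive means mean or all-replicate condition met, but not both; inactive means mean below 60% and not all replicates reaching 60%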;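 further: 0% = median plate neutral-control signal and 100% = twice that signal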
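Material – SR-BI-overexpressing, LDLR-lacking CHO cells · Medium – BSA-supplemented, HEPES-buffered Ham's F12, pH 7.4 · Doses – single concentration · Times – compound with DiI-HDL co-incubation, 3 h at 37 °C · Measured by – bottom-read fluorescence, 550/595 nm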
DiI quencher – DiI fluorescence quenching in cell-free counter-screen | shares compounds with SR-BI DiI inh | cell-free DiI-HDL fluorescence quenching, 30 min | AC50, µM (top dose mostly 35 µM), inactives show at the highest dose activity change, negative = quenching | actives 20% (n = 470) | AID 540326;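 active means quenching, a falling signal, with AC50 below a set limit tied to the top valid dose, actives reach about 32 µM in these data; inconclusive means no clear call, values can overlap the other calls; inactive means rising signal, and the rest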
* hit, by the source's call; ? = inconclusive; nt = no result shown.

SMILES	SMARCA2 act	Vif imaging	TAG inh	SR-BI DiI inh	SR-BI uptake up	DiI quencher
COc1cccc(-c2c(-c3cc(OC)cc(OC)c3)n(C)c3ccc(-c4ccc5cc[nH]c5c4)cc23)c1	0	-9	-42	68	-68	nt
Cn1cc(CNC(=O)c2cc(-c3ccccc3)nc3ccc(Br)cc23)cn1	-2	-9	nt	41	-41	nt
CN(Cc1ccccc1N1CCCC1)C(=O)c1cc2cc(Cl)ccc2o1	3	nt	-61	70*	-70	-9%
CN1CCCCC(NC(=O)c2cccc([N+](=O)[O-])c2)C1=O (stereo not given)	3	nt	nt	nt	nt	nt
COc1cc(C(=S)N2CCCC2)ccc1OC(=O)c1ccc(Cl)cc1[N+](=O)[O-]	-3	5	8	112*	-112	-15%
COc1ccc(-n2c(C)cc(-c3cn4cccc(C)c4n3)c2C)cc1	3	3	12	10	-10	nt
CC(C)C[C@H]1COc2c(Cl)cccc2S(=O)(=O)N1Cc1cccc(Cl)c1	4	nt	nt	nt	nt	nt
COc1cc(NC(=O)c2ccco2)c(OC)cc1NC(=O)Nc1ccc(Cl)cc1	-2	-8	nt	100*	-100	5.1µM*
CN(C(=O)COC(=O)c1c[nH]c(=O)[nH]c1=O)C1CCCCC1	3	10	8	79*	-79	-1%
O=C(Nc1ccc(Nc2cccnc2)cc1)c1c[nH]c2ccccc12	1	nt	nt	nt	nt	nt
CSc1nccc(-c2sc(SC)c(C#N)c2-c2ccccc2)n1	-3	-8	28	84*	-84	-3%
CCOC(=O)c1c(Nc2nc(C)c(C(=O)NC)s2)sc(C)c1C	-1	-4	9	93*	-93	-14%
Clc1ccc(Cn2nnc(-c3ccc(N4CCOCC4)cc3)n2)cc1	-2	2	nt	83*	-83	-6%
Cc1c(CNCCc2ccc(Cl)cc2)c(C(=O)O)c(C)n1Cc1ccccc1	-5	3	-4	-16	16	nt
O=C(NC(c1ccc(F)cc1)c1ccc2ccccc2n1)C1CCN(CCOc2ccc(Cl)cc2)CC1 (stereo not given)	-4	-3	-7	nt	nt	nt
CN1CCCCC(NC(=O)c2cccs2)C1=O (stereo not given)	1	nt	nt	nt	nt	nt
C/C(=N\Nc1nc2ccccc2s1)c1ccc(Br)s1	-3	0	nt	61	-61	nt
CCNc1c(NS(=O)(=O)c2ccc([N+](=O)[O-])cc2)c(=O)oc2ccccc12	-2	-7	nt	nt	nt	nt
COC(=O)c1sc(-c2ccc(Cl)cc2)cc1NC(=O)COCC(=O)O	0	-3	8	3	-3	nt
CS(=O)(=O)N1CCc2cc(C(=O)OCC(=O)c3ccccc3)ccc21	1	nt	-5	-6	6	nt
Cc1cc(=O)[nH]c(SCC(=O)Nc2nc3c(s2)CCCC3)n1	0	-8	2	-6	6	nt
CN(C(=O)c1ccc2c(c1)CCN2S(C)(=O)=O)c1ccccc1	-1	22	8	20	-20	-2%
C[C@@H]1Cc2cc(O)c(O)c(O)c2C(=O)O1	-1	nt	nt	nt	nt	nt
COc1ccc(N2CCN(C(=O)c3cc(=O)[nH]c4ccccc34)CC2)cc1	-3	4	-1	52	-52	-7%
CCCCn1c2ccc(F)cc2c2nnc(SCCN3CCOCC3)nc21	3	-10	nt	29	-29	nt
SMILES	SMARCA2 act	Vif imaging	TAG inh	SR-BI DiI inh	SR-BI uptake up	DiI quencher
O=C(/C=C/c1ccco1)Nc1cccc(NC(=O)/C=C/c2ccco2)n1	2	4	nt	8	-8	-6%
CC(=O)Nc1ccc(S(=O)(=O)Nc2cc(C)c(-n3nc4ccccc4n3)cc2O)cc1	3	nt	nt	93*	-93	9.6µM*
C[C@H]1CNCCN1c1ccc(N2CCS(=O)(=O)CC2)c(C#N)c1	0	nt	nt	nt	nt	nt
c1ccc(COn2c(-c3ccccc3)nc3c2CCc2nonc2-3)cc1	1	-2	4	?	-71	1%
CCCCC[n+]1ccn(-c2nc3ccccc3nc2[N-]S(=O)(=O)c2ccccc2)c1	-3	4	14	-21	21	nt
N#Cc1ccc(C(=O)N2CCC3CC2c2cc(-c4ccccc4)ccc23)cc1 (stereo not given)	-4	-5	-3	5	-5	-3%
CCC(=O)NNC(=O)CCC(=O)Nc1ccc(C)cc1C	1	-3	nt	-18	18	nt
Cc1nc2c(cnn2-c2ccccc2Cl)c(=O)n1-c1ccc(N2CCC(C)CC2)cc1	-3	11	-10	72*	-72	-12%
